Source: ChEMBL document CHEMBL1135987, “Synthesis of new dihydroindeno[1,2-c]isoquinoline and indenoisoquinolinium chloride topoisomerase I inhibitors having high in vivo anticancer activity in the hollow fiber animal model” (2002)
Each block holds one compound with its values, some of them ahead of it. Active and inactive are the calls of the source. The rule behind the calls is not given here.

How the values were obtained:
[1] = Cytotoxicity in colon HCT116 cell line.; type: functional; conditions: Homo sapiens, HCT-116
How it was run: (§1)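 NCI screen of roughly 55 human cancer cell lines from diverse tumor origins, tested over 10^-4 to 10^-8 M. GI50 is the concentration giving 50% growth inhibition.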

[2] = Cytotoxicity in breast MDA-MB-435 cell line.; type: functional; conditions: Homo sapiens; how it was run: as §1
[3] = Cytotoxicity in CNS SF-539 cell line.; type: functional; conditions: Homo sapiens; how it was run: as §1
[4] = Cytotoxicity in prostate DU-145 cell line.; type: functional; conditions: Homo sapiens; how it was run: as §1
[5] = Cytotoxicity in lung HOP-62 cell line.; type: functional; conditions: Homo sapiens; how it was run: as §1
[6] = tested on: Panel (Carcinoma cell lines); experiment: Mean graph mid point for growth inhibition of all human cancer cell lines tested.; type: functional; design: unit: µM
How it was run: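 NCI screen of roughly 55 human cancer cell lines, test range 10^-4 to 10^-8 M. Mean graph midpoint is the average GI50 over all cell lines successfully tested. GI50 values below or above the range are set to 10^-8 M or 10^-4 M.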

[7] = Cytotoxicity in ovarian OVCAR-3 cell line.; type: functional; conditions: Homo sapiens; how it was run: as §1
[8] = Cytotoxicity in melanoma UACC-62 cell line.; type: functional; conditions: Homo sapiens; how it was run: as §1
[9] = Cytotoxicity in renal SN12C cell line.; type: functional; conditions: Homo sapiens; how it was run: as §1
[10] = biological target: T1, DNA topoisomerase 1 (Homo sapiens) (UniProt P11387); experiment: DNA topoisomerase I mediated cleavage activity tested up to a concentration of 100 uM; Active or inactive
T1 sequence (whole entry): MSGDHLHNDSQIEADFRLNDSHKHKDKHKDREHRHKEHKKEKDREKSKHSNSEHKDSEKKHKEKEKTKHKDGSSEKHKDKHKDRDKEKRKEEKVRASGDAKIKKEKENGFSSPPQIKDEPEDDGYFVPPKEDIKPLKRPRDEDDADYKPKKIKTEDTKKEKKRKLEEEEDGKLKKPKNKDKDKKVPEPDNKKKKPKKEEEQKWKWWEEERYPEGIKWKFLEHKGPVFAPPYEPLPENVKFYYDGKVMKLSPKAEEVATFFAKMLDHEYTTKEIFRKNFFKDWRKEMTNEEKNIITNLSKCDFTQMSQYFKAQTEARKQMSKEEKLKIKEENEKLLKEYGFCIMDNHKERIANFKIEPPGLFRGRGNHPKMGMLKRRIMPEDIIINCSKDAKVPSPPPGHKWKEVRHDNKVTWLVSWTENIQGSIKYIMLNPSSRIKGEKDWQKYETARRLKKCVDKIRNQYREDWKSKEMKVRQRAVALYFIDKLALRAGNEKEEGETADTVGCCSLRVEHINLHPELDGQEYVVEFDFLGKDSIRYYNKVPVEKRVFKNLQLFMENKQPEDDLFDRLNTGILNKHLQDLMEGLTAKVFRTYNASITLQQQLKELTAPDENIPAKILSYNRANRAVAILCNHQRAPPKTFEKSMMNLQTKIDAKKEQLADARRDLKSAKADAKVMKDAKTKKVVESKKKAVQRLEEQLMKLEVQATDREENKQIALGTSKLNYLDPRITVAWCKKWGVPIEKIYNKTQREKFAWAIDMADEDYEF
How it was run: (§2)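 Baculovirus-expressed human recombinant top1 was incubated with a 161 bp PvuII/HindIII fragment of pBluescript SK(-), 3'-end-labeled at the HindIII site with [α-32P]-dCTP (about 50 000 dpm per reaction), and drug up to 100 μM, for 30 min at 22 °C. Reactions were stopped with 0.5% SDS final. Products ran on denaturing 16% polyacrylamide/7 M urea gels at 51 °C. Cleavage was scored semiquantitatively (+, ++, +++) against the parent lead.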

[11] = biological target: T1, DNA topoisomerase 1 (Homo sapiens); experiment: DNA topoisomerase I mediated cleavage activity tested up to a concentration of 100 uM; Same activity as compound 1; how it was run: as §2
[12] = biological target: T1, DNA topoisomerase 1 (Homo sapiens); experiment: DNA topoisomerase I mediated cleavage activity tested up to a concentration of 100 uM; Greater activity than compound 1; how it was run: as §2
[13] = biological target: T1, DNA topoisomerase 1 (Homo sapiens); experiment: DNA topoisomerase I mediated cleavage activity tested up to a concentration of 100 uM; how it was run: as §2
[14] = biological target: T1, DNA topoisomerase 1 (Homo sapiens); experiment: DNA topoisomerase I mediated cleavage activity tested up to a concentration of 100 uM; week activity; how it was run: as §2

Structure (SMILES): C/C=C(/C=O)CCN1C(=O)c2cc(OC)c(OC)cc2[C@H]2C(=O)c3cc4c(cc3[C@H]21)OCO4
- GI50 [1]: 0.25 µM
- GI50 [2]: 4.46 µM
- GI50 [3]: 0.21 µM
- GI50 [4]: 0.22 µM
- GI50 [5]: 0.3 µM
- MGM [6]: 0.95
- GI50 [7]: 7.12 µM
- GI50 [8]: 0.15 µM
- GI50 [9]: 0.14 µM

Structure (SMILES): CCCN1Cc2cc(OC)c(OC)cc2[C@@H]2[C@H]1c1cc3c(cc1[C@@H]2O)OCO3
- GI50 [1]: 17.8 µM
- GI50 [2]: 5.8 µM
- GI50 [3]: 21.7 µM
- GI50 [4]: 33.9 µM
- GI50 [5]: 16 µM
- MGM [6]: 20.9
- GI50 [7]: 6.3 µM
- GI50 [8]: 18.7 µM

- Activity [10]: inactive
Structure (SMILES): CCN1C(=O)c2cc(OC)c(OC)cc2[C@H]2C(=O)c3cc4c(cc3[C@H]21)OCO4
- MGM [6]: 0.81

- Activity [11]: Same activity as compound 1
Structure (SMILES): COc1cc2c3c(n(C)c(=O)c2cc1OC)-c1cc2c(cc1C3=O)OCO2
- MGM [6]: 20

Structure (SMILES): COc1cc2c(cc1OC)[C@H]1C(=O)c3cc4c(cc3[C@H]1N(CC#N)C2=O)OCO4
- GI50 [1]: 0.6 µM
- GI50 [2]: 9.04 µM
- GI50 [3]: 2.12 µM
- GI50 [4]: 0.85 µM
- GI50 [5]: 5.42 µM
- MGM [6]: 3.28
- GI50 [7]: 2.02 µM
- GI50 [8]: 1.73 µM
- GI50 [9]: 0.41 µM

Structure (SMILES): CCCN1C(=O)c2cc(OC)c(OC)cc2[C@H]2C(=O)c3cc4c(cc3[C@H]21)OCO4
- GI50 [1]: 0.39 µM
- GI50 [2]: 1.1 µM
- GI50 [3]: 0.44 µM
- GI50 [4]: 0.31 µM
- GI50 [5]: 0.59 µM
- MGM [6]: 0.69
- GI50 [7]: 0.92 µM
- GI50 [8]: 0.26 µM
- GI50 [9]: 0.43 µM

Structure (SMILES): COC(=O)CCCN1C(=O)c2cc(OC)c(OC)cc2[C@H]2C(=O)c3cc4c(cc3[C@H]21)OCO4
- GI50 [1]: 0.34 µM
- GI50 [2]: 2.89 µM
- GI50 [3]: 0.71 µM
- GI50 [4]: 0.63 µM
- GI50 [5]: 0.82 µM
- MGM [6]: 1.48
- GI50 [7]: 2.43 µM
- GI50 [8]: 0.53 µM
- GI50 [9]: 0.24 µM

Structure (SMILES): COc1cc2c(cc1OC)[C@H]1C(=O)c3c(ccc4ccccc34)[C@H]1N(CCCBr)C2=O
- GI50 [1]: 4.02 µM
- GI50 [2]: 2.25 µM
- GI50 [4]: 2.46 µM
- GI50 [5]: 1.44 µM
- MGM [6]: 2.95
- GI50 [7]: 1.97 µM
- GI50 [8]: 2.39 µM
- GI50 [9]: 2.35 µM

Structure (SMILES): CCCCN1C(=O)c2cc(OC)c(OC)cc2[C@H]2C(=O)c3cc4c(cc3[C@H]21)OCO4
- GI50 [1]: 0.11 µM
- GI50 [2]: 1.6 µM
- GI50 [3]: 0.32 µM
- GI50 [5]: 0.45 µM
- MGM [6]: 2.14
- GI50 [7]: 1.4 µM
- GI50 [8]: 0.61 µM

Structure (SMILES): COc1cc2c(cc1OC)[C@H]1C(=O)c3c(ccc4ccccc34)[C@H]1N(CCCCl)C2=O
- GI50 [1]: 6.52 µM
- GI50 [2]: 2.48 µM
- GI50 [3]: 14.7 µM
- GI50 [4]: 5.49 µM
- GI50 [5]: 2.76 µM
- MGM [6]: 4.22
- GI50 [7]: 1.93 µM
- GI50 [8]: 3.73 µM
- GI50 [9]: 11.6 µM

- Activity [11]: Same activity as compound 1
Structure (SMILES): COc1cc2c(cc1OC)[C@H]1C(=O)c3cc4c(cc3[C@H]1N(CCCBr)C2=O)OCO4
- GI50 [1]: 0.07 µM
- GI50 [2]: 0.15 µM
- GI50 [3]: 0.04 µM
- GI50 [4]: 0.03 µM
- GI50 [5]: 0.12 µM
- MGM [6]: 0.12
- GI50 [7]: 0.4 µM
- GI50 [8]: 0.05 µM
- GI50 [9]: 0.03 µM

- Activity [12]: Greater activity than compound 1
Structure (SMILES): CCC[n+]1cc2cc(OC)c(OC)cc2c2c1-c1cc3c(cc1C2)OCO3.[Cl-]
- GI50 [1]: 3.55 µM
- GI50 [2]: 3.37 µM
- GI50 [3]: 1.08 µM
- GI50 [4]: 10.5 µM
- GI50 [5]: 3.98 µM
- MGM [6]: 4.1
- GI50 [7]: 1 µM
- GI50 [8]: 2.19 µM
- GI50 [9]: 0.64 µM

Structure (SMILES): COc1cc2c(cc1OC)[C@H]1C(=O)c3cc4c(cc3[C@H]1N(CC(F)(F)F)C2=O)OCO4
- GI50 [1]: 14.4 µM
- GI50 [2]: 7.6 µM
- GI50 [3]: 7.63 µM
- GI50 [4]: 7.5 µM
- GI50 [5]: 34 µM
- MGM [6]: 6.6
- GI50 [7]: 7.96 µM
- GI50 [8]: 4.12 µM
- GI50 [9]: 7.87 µM

- Activity [12]: Greater activity than compound 1
Structure (SMILES): CCCC[n+]1cc2cc(OC)c(OC)cc2c2c1-c1cc3c(cc1C2)OCO3.[Cl-]
- GI50 [1]: 1.58 µM
- GI50 [2]: 1.37 µM
- GI50 [3]: 2.16 µM
- GI50 [4]: 2.69 µM
- GI50 [5]: 3.06 µM
- MGM [6]: 1.31
- GI50 [7]: 0.28 µM
- GI50 [8]: 0.51 µM
- GI50 [9]: 0.43 µM

Structure (SMILES): CCOC(=O)CCCN1C(=O)c2cc(OC)c(OC)cc2[C@H]2C(=O)c3cc4c(cc3[C@H]21)OCO4
- GI50 [1]: 1.81 µM
- GI50 [2]: 16.5 µM
- GI50 [4]: 3.07 µM
- GI50 [5]: 2.22 µM
- MGM [6]: 7.76
- GI50 [7]: 22 µM
- GI50 [8]: 3.04 µM
- GI50 [9]: 2.07 µM

- Activity [13]: 0
Structure (SMILES): C=CCN1C(=O)c2cc(OC)c(OC)cc2[C@H]2C(=O)c3cc4c(cc3[C@H]21)OCO4
- MGM [6]: 0.98

Structure (SMILES): COc1cc2c(cc1OC)[C@H]1C(=O)c3cc4c(cc3[C@H]1N(CCCCl)C2=O)OCO4
- GI50 [1]: 0.16 µM
- GI50 [2]: 0.33 µM
- GI50 [3]: 0.02 µM
- GI50 [4]: 0.03 µM
- GI50 [5]: 0.08 µM
- MGM [6]: 0.11
- GI50 [7]: 0.36 µM
- GI50 [8]: 0.02 µM
- GI50 [9]: 0.02 µM

- Activity [14]: week activity
Structure (SMILES): COc1cc2c(cc1OC)[C@H]1C(=O)c3cc4c(cc3[C@H]1N(CCCN=[N+]=[N-])C2=O)OCO4
- GI50 [1]: 0.4 µM
- GI50 [2]: 1.27 µM
- GI50 [3]: 0.33 µM
- GI50 [4]: 0.33 µM
- GI50 [5]: 0.36 µM
- MGM [6]: 0.69
- GI50 [7]: 1.27 µM
- GI50 [8]: 0.29 µM
- GI50 [9]: 0.25 µM

- Activity [11]: Same activity as compound 1
Structure (SMILES): CC[n+]1cc2cc(OC)c(OC)cc2c2c1-c1cc3c(cc1C2)OCO3.[Cl-]
- MGM [6]: 13

Structure (SMILES): COc1cc2c(cc1OC)[C@H]1C(=O)c3cc4c(cc3[C@H]1N(Cc1ccccc1)C2=O)OCO4
- GI50 [1]: 0.54 µM
- GI50 [3]: 0.38 µM
- GI50 [4]: 0.55 µM
- GI50 [5]: 2.93 µM
- MGM [6]: 1.18
- GI50 [7]: 7.17 µM
- GI50 [8]: 1.84 µM
- GI50 [9]: 0.39 µM
